Measured values reported in the M2OR odorant receptor database.

What was measured:
Conditions in all cases: stereoisomer not certain
OR1A1 (Homo sapiens) = molecular target: T1, OR1A1 (Homo sapiens) (UniProt Q9P1Q5)
T1 sequence (whole entry): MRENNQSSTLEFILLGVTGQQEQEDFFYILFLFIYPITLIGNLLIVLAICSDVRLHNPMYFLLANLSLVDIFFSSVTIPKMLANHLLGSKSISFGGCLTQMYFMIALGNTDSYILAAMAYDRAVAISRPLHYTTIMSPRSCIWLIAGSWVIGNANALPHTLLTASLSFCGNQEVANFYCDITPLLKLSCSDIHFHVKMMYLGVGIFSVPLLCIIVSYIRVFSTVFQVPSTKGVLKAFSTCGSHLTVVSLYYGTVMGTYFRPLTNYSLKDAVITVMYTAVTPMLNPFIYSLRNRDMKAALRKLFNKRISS
Outline: (§1)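 Whether a receptor–molecule pair is responsive (active) rests on the original authors' judgment that its measured signal was statistically different from baseline. Pairs without that judgment are non-responsive (inactive). Sources used varied assay methods, commonly transient luciferase assays in mammalian cell lines.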

OR13H1 (Homo sapiens) = molecular target: T2, OR13H1 (Homo sapiens) (UniProt Q8NG92)
T2 sequence (whole entry): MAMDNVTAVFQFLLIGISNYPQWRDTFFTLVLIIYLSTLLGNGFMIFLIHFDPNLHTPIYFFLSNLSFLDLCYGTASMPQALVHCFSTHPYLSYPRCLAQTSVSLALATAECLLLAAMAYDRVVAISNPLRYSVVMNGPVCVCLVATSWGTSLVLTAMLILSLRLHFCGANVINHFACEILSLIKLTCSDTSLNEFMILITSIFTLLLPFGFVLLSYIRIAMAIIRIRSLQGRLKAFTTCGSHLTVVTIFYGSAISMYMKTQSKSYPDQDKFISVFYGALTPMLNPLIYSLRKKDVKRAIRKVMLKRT
Outline: as §1

OR13J1 (Homo sapiens) = molecular target: T3, OR13J1 (Homo sapiens) (UniProt Q8NGT2)
T3 sequence (whole entry): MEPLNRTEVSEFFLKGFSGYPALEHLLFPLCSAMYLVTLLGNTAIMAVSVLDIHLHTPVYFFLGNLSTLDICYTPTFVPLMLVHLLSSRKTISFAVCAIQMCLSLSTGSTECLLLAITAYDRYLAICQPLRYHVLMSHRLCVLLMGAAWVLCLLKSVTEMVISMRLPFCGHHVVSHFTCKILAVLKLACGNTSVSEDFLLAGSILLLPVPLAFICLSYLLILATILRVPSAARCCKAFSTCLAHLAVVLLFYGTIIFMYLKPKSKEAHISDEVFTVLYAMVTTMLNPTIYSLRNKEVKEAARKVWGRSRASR
Outline: as §1

OR14A16 (Homo sapiens) = molecular target: T4, OR14A16 (Homo sapiens) (UniProt Q8NHC5)
T4 sequence (whole entry): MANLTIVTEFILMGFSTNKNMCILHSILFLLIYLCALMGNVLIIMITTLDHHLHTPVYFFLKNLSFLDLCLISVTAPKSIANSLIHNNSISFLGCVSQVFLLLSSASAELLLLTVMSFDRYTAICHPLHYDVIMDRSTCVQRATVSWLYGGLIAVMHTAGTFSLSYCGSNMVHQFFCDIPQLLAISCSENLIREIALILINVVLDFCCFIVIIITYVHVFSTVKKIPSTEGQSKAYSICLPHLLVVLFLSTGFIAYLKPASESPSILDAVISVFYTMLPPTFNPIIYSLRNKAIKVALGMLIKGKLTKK
Outline: as §1

OR14A2 (Homo sapiens) = molecular target: T5, OR14A2 (Homo sapiens) (UniProt Q96R54)
T5 sequence (whole entry): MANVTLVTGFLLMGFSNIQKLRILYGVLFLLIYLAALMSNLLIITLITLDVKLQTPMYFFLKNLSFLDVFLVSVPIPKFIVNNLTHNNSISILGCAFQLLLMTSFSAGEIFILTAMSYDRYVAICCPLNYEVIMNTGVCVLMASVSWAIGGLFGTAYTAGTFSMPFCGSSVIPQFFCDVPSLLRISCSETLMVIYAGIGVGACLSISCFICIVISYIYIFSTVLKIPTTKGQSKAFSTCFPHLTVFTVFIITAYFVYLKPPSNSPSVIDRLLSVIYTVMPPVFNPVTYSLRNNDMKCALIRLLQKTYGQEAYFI
Outline: as §1

OR14C36 (Homo sapiens) = molecular target: T6, OR14C36 (Homo sapiens) (UniProt Q8NHC7)
T6 sequence (whole entry): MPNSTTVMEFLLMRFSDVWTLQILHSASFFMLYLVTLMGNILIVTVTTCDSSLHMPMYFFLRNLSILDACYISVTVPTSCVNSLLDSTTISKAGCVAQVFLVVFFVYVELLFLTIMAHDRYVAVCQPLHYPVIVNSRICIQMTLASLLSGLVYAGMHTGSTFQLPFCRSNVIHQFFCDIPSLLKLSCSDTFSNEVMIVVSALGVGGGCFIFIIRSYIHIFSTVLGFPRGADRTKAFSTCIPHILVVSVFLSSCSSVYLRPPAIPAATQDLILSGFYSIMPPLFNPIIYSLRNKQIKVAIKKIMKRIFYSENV
Outline: as §1

OR14I1 (Homo sapiens) = molecular target: T7, OR14I1 (Homo sapiens) (UniProt A6ND48)
T7 sequence (whole entry): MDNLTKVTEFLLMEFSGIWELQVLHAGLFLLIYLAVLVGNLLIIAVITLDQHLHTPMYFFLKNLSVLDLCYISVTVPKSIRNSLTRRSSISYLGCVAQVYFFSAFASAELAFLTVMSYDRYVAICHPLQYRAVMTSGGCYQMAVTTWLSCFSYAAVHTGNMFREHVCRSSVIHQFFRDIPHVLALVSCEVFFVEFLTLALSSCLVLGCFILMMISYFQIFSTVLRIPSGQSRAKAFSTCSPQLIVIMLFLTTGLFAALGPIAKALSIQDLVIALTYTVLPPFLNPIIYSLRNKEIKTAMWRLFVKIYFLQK
Outline: as §1

OR14J1 (Homo sapiens) = molecular target: T8, OR14J1 (Homo sapiens) (UniProt Q9UGF5)
T8 sequence (whole entry): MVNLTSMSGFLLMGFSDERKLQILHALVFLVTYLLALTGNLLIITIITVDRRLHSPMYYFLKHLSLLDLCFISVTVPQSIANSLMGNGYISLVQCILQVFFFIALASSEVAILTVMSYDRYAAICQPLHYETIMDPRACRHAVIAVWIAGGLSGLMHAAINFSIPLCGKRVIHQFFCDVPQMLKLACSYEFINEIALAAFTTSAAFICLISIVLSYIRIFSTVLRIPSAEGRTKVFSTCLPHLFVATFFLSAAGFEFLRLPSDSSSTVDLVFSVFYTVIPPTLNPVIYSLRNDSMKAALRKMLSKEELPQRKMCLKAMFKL
Outline: as §1

OR14K1 (Homo sapiens) = molecular target: T9, OR14K1 (Homo sapiens) (UniProt Q8NGZ2)
T9 sequence (whole entry): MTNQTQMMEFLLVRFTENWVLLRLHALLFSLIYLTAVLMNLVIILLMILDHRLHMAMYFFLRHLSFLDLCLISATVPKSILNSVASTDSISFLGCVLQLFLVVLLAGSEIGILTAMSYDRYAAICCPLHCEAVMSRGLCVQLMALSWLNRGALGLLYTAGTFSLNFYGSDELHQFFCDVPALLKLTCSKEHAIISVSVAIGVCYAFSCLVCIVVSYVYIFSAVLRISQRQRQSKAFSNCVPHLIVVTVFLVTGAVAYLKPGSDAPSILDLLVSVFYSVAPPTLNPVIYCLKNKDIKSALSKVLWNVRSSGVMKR
Outline: as §1

OR1A1 A154T N155S = test system: OR1A1 A154T N155S
Outline: as §1

[1] = test system: OR1A1 G108A N109K A154T N155S
Outline: as §1

OR1A1 G108A N109K = test system: OR1A1 G108A N109K
Outline: as §1

OR1A1 G108A = test system: OR1A1 G108A
OR1A1 G108A, sequence (as listed by the source, stated change not applied): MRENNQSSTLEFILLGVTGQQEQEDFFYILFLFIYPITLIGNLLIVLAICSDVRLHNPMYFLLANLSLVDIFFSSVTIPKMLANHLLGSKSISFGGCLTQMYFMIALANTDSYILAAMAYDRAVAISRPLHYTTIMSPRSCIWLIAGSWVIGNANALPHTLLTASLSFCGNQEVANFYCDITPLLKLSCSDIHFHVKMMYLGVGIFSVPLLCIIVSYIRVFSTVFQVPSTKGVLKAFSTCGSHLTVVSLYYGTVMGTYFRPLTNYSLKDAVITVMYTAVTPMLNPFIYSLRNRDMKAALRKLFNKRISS
Outline: as §1

OR1A1 I114T = test system: OR1A1 I114T
OR1A1 I114T, sequence (as listed by the source, stated change not applied): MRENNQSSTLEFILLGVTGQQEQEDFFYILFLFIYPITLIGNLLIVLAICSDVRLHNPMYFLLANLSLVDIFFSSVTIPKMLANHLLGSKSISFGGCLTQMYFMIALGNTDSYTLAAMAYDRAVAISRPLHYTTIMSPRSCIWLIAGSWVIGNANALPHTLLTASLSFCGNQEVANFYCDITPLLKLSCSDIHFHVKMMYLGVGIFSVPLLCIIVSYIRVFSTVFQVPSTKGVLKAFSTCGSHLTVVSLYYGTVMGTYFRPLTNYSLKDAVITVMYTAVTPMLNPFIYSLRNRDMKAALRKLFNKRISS
Outline: as §1

OR1A1 I205V = test system: OR1A1 I205V
OR1A1 I205V, sequence (as listed by the source, stated change not applied): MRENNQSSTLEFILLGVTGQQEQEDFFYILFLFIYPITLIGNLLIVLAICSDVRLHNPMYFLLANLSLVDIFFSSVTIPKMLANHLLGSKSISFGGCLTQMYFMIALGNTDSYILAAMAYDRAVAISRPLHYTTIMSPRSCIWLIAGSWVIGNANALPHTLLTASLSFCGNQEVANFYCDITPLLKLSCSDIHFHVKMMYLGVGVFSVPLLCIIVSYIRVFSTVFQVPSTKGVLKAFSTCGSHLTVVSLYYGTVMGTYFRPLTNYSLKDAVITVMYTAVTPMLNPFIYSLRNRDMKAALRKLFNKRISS
Outline: as §1

OR1A1 N109K = test system: OR1A1 N109K
OR1A1 N109K, sequence (as listed by the source, stated change not applied): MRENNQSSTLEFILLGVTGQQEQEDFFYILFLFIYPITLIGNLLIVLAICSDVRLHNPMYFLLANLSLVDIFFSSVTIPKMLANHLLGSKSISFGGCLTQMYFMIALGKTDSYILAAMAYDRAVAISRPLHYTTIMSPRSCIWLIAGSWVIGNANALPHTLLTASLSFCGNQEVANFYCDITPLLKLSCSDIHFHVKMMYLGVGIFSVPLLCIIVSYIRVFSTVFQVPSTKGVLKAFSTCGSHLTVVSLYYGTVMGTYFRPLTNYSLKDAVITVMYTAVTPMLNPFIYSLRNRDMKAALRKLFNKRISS
Outline: as §1

OR1A1 T110A = test system: OR1A1 T110A
OR1A1 T110A, sequence (as listed by the source, stated change not applied): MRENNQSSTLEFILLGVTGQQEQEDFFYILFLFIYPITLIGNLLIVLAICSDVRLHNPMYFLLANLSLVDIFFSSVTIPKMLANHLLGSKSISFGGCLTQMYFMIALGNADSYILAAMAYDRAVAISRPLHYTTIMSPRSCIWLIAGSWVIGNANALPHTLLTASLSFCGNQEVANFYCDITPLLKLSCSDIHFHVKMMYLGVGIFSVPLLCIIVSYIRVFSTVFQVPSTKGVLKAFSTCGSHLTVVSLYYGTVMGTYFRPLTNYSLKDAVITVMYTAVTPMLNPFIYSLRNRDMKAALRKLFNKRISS
Outline: as §1

OR1A1 T277V = test system: OR1A1 T277V
OR1A1 T277V, sequence (as listed by the source, stated change not applied): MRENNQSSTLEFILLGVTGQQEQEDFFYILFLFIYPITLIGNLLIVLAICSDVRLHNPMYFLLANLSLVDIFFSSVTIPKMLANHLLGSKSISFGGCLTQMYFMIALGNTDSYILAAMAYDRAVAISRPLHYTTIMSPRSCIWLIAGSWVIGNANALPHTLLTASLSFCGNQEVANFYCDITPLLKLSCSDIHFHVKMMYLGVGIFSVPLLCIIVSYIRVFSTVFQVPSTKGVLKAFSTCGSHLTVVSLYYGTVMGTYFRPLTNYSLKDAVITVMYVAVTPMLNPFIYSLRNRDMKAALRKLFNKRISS
Outline: as §1

OR1A1 T99M = test system: OR1A1 T99M
OR1A1 T99M, sequence (as listed by the source, stated change not applied): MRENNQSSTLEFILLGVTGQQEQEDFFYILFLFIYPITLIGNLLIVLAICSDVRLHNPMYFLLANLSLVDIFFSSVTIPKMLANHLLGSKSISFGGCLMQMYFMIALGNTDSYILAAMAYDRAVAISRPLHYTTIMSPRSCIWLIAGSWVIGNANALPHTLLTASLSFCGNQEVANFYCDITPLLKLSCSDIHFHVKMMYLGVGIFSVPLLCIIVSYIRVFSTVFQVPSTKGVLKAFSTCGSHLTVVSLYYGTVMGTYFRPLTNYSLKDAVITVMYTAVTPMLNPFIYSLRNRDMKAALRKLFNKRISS
Outline: as §1

OR1A1 V254T = test system: OR1A1 V254T
OR1A1 V254T, sequence (as listed by the source, stated change not applied): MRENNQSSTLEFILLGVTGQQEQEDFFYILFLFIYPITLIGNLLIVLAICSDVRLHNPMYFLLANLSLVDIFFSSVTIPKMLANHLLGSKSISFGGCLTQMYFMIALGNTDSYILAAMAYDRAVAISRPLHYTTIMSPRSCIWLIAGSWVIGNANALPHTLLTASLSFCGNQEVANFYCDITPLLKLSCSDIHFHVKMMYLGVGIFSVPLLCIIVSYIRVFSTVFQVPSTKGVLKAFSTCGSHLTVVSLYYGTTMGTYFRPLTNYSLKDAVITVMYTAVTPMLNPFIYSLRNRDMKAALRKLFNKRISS
Outline: as §1

Measured: odorant receptor agonist call;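 note: active if original authors judged signal statistically different from baseline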

CCCCCC(=O)OCC
active: OR1A1 (Homo sapiens)

CCC(S)C(C)CO (centres undefined)
inactive: OR13H1 (Homo sapiens) | OR13J1 (Homo sapiens) | OR14A16 (Homo sapiens) | OR14A2 (Homo sapiens) | OR14C36 (Homo sapiens) | OR14I1 (Homo sapiens) | OR14J1 (Homo sapiens) | OR14K1 (Homo sapiens) | OR1A1 (Homo sapiens)

CCC(=O)C(=O)CC
inactive: OR1A1 (Homo sapiens)

CCCCC1OC(=O)CC1C (centres undefined)
inactive: OR1A1 (Homo sapiens)

C=C(C)C1CC=C(C)CC1 (centres undefined)
active: OR1A1 (Homo sapiens)

CCCSSSCCC
inactive: OR1A1 (Homo sapiens)

CCC1OC(=O)C(O)=C1C (centres undefined)
inactive: OR13H1 (Homo sapiens) | OR13J1 (Homo sapiens) | OR14A16 (Homo sapiens) | OR14A2 (Homo sapiens) | OR14C36 (Homo sapiens) | OR14I1 (Homo sapiens) | OR14J1 (Homo sapiens) | OR14K1 (Homo sapiens) | OR1A1 (Homo sapiens)

CCOC(=O)CC(C)C
inactive: OR1A1 (Homo sapiens)

CCCCCCCCCO
inactive: OR1A1 (Homo sapiens)

CCCCCC(=O)C(C)C(C)=O (centres undefined)
active: OR1A1 (Homo sapiens)
inactive: OR13H1 (Homo sapiens) | OR13J1 (Homo sapiens) | OR14A16 (Homo sapiens) | OR14A2 (Homo sapiens) | OR14C36 (Homo sapiens) | OR14I1 (Homo sapiens) | OR14J1 (Homo sapiens) | OR14K1 (Homo sapiens)

CCCC(=O)OCC
inactive: OR1A1 (Homo sapiens)

CC(=O)CC(=O)CC(C)C
active: OR1A1 (Homo sapiens)

CC(=O)C1=NCCS1
inactive: OR1A1 (Homo sapiens)

COc1cc(C(=O)O)ccc1O
inactive: OR1A1 (Homo sapiens)

Cc1occc(=O)c1O
inactive: OR1A1 (Homo sapiens)

CCCCOC(=O)C(C)OC(=O)CCC (centres undefined)
inactive: OR1A1 (Homo sapiens)

CCc1ncc(C)nc1CC
inactive: OR1A1 (Homo sapiens)

CCCCCCC=CCCC=O
inactive: OR13H1 (Homo sapiens) | OR13J1 (Homo sapiens) | OR14A16 (Homo sapiens) | OR14A2 (Homo sapiens) | OR14C36 (Homo sapiens) | OR14I1 (Homo sapiens) | OR14J1 (Homo sapiens) | OR14K1 (Homo sapiens) | OR1A1 (Homo sapiens)

CCCCC(S)C(C)CO (centres undefined)
inactive: OR13H1 (Homo sapiens) | OR13J1 (Homo sapiens) | OR14A16 (Homo sapiens) | OR14A2 (Homo sapiens) | OR14C36 (Homo sapiens) | OR14I1 (Homo sapiens) | OR14J1 (Homo sapiens) | OR14K1 (Homo sapiens) | OR1A1 (Homo sapiens)

CC1=C(O)C(=O)C(C)O1 (centres undefined)
inactive: OR13H1 (Homo sapiens) | OR13J1 (Homo sapiens) | OR14A16 (Homo sapiens) | OR14A2 (Homo sapiens) | OR14C36 (Homo sapiens) | OR14I1 (Homo sapiens) | OR14J1 (Homo sapiens) | OR14K1 (Homo sapiens) | OR1A1 (Homo sapiens)

CC(C)=CCCC(C)CCO (centres undefined)
active: OR1A1 A154T N155S | OR1A1 I114T | OR1A1 I205V | OR1A1 T110A | OR1A1 T277V | OR1A1 T99M | OR1A1 V254T
inactive: [1] | OR1A1 G108A N109K | OR1A1 G108A | OR1A1 N109K
